Test results from ChEMBL document CHEMBL1121682, “Cerebrovasodilatation through selective inhibition of the enzyme carbonic anhydrase. 3. 5-(Arylthio)-, 5-(arylsulfinyl)-, and 5-(arylsulfonyl)thiophene-2-sulfonamides” (J Med Chem, 1981).
Activity calls are given as the source filed them. The rule behind the calls is not given here.

Legend:
Mus musculus [1] = assay: Effective dose of perorally administered, that gives protection against max electroshock in mice; format: functional; details: po
Method in brief: (§1)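 Male mice of 18–28 g, with weights within ±2 g of the assay mean, in groups of ten. Vehicle controls were included. Corneal electrodes delivered 200 ms at 20 mA (mean weight ≤20 g) or 25 mA, the current giving maximal tonic extensor convulsion in untreated mice.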

[2] = Anticonvulsant potency ratio expressed as ratio ED50 of UK-12130 to that of compound during separate electroshock experiments; format: functional
Mus musculus [3] = assay: Effective dose of perorally administered compound that gives protection against max electroshock in mice; inactive; format: functional, organism-based
Method in brief: as §1, with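 “ten. Compound was ball-milled in 0.1% (v/v) Tween-80 in saline and given by gavage at 2.5, 6.25 and 16 mg/kg, 2 h before shock.” for “ten.”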

[4] = Concentration producing 50% inhibition of carbonic anhydrase taken from mouse erythrocytes
Method in brief: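 Colorimetric assay, modified from Philpot and Philpot, run in an ice bath with about 2 enzyme units. Inhibitor was preincubated with enzyme for 5 min before substrate was added. Activity was expressed as EU = (T0 − T)/T from the uncatalyzed and catalyzed reaction times in seconds. The 50% inhibitory concentration was read graphically.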

[5] = Dissociation constant in 30% aqueous methanol; format: physicochemical
[6] = Dissociation constant in water; format: physicochemical

SMILES | ED50 (Mus musculus [1]) | Ratio [2] | further results
NS(=O)(=O)c1ccc(Sc2ccccc2)s1 | 19 mg/kg | 0.3 | –
NS(=O)(=O)c1ccc(S(=O)(=O)c2ccc(Cl)cc2)s1 | 3 mg/kg | 2.3 | –
CC(C)C(=O)Nc1ccc(Sc2ccc(S(N)(=O)=O)s2)cc1 | – | – | ED50 (Mus musculus [3]): inactive
NS(=O)(=O)c1ccc(S(=O)(=O)c2ccc(O)cc2)s1 | – | – | ED50 (Mus musculus [3]): inactive
COC1CCN(S(=O)(=O)c2ccc(S(N)(=O)=O)c(Cl)c2)CC1 | – | – | Concentration [4]: 190 nM
CS(=O)(=O)c1ccc(S(=O)(=O)c2ccc(S(N)(=O)=O)s2)cc1 | 4 mg/kg | 1.75 | –
NS(=O)(=O)c1ccc([S+]([O-])c2ccc(F)cc2)s1 (centres undefined) | 3 mg/kg | 2 | –
NS(=O)(=O)c1sc(Sc2ccccc2)cc1Cl | – | – | ED50 (Mus musculus [3]): inactive
CC(=O)Nc1ccc([S+]([O-])c2ccc(S(N)(=O)=O)s2)cc1 (centres undefined) | 4 mg/kg | 1.5 | –
NS(=O)(=O)c1ccc(Sc2ccc(Cl)cc2)s1 | 3 mg/kg | 2 | pKa [5]: 9.19; Concentration [4]: 3 nM
CN(C)S(=O)(=O)c1ccc(S(=O)(=O)c2ccc(S(N)(=O)=O)s2)cc1 | – | – | ED50 (Mus musculus [3]): inactive
CC(=O)Nc1ccc(Sc2cc(Cl)c(S(N)(=O)=O)s2)cc1 | 5 mg/kg | 1.4 | –
Cc1ccc(S(=O)(=O)c2ccc(S(N)(=O)=O)s2)cc1 | 8 mg/kg | 0.8 | –
NS(=O)(=O)c1ccc(S(=O)(=O)c2ccc(F)cc2)s1 | 2 mg/kg | 4 | pKa [6]: 8.29; Concentration [4]: 9 nM
Cc1cc(S(N)(=O)=O)sc1S(=O)(=O)c1ccccc1 | 3 mg/kg | 2.7 | –
NS(=O)(=O)c1ccc(S(=O)(=O)c2cccc(F)c2)s1 | 2 mg/kg | 3.5 | –
CC(C)C(=O)Nc1ccc(S(=O)(=O)c2ccc(S(N)(=O)=O)s2)cc1 | 4 mg/kg | 2 | –
Cc1ccccc1Sc1ccc(S(N)(=O)=O)s1 | > 16 mg/kg | < 0.5 | –
NS(=O)(=O)c1ccc(S(=O)(=O)c2ccc(Br)cc2)s1 | 4 mg/kg | 1.75 | –
NS(=O)(=O)c1ccc(S(=O)(=O)c2ccc3ccccc3c2)s1 | 8 mg/kg | 0.75 | –
NS(=O)(=O)c1cc(Cl)c([S+]([O-])c2ccccc2)s1 (centres undefined) | > 6 mg/kg | < 1.3 | –

SMILES | ED50 (Mus musculus [1]) | Ratio [2] | further results
NS(=O)(=O)c1ccc(Sc2ccc(O)cc2)s1 | – | – | ED50 (Mus musculus [3]): inactive
Nc1ccc(S(=O)(=O)c2ccc(S(N)(=O)=O)s2)cc1 | 2 mg/kg | 3.5 | –
CC(=O)Nc1ccc(S(=O)(=O)c2cc(Cl)c(S(N)(=O)=O)s2)cc1 | > 6 mg/kg | < 1.3 | –
NS(=O)(=O)c1ccc(S(=O)(=O)c2ccccc2)cc1 | 10 mg/kg | 0.9 | pKa [6]: 9.1; Concentration [4]: 64 nM
NS(=O)(=O)c1ccc(S(=O)(=O)c2cccc(C(F)(F)F)c2)s1 | 5 mg/kg | 1.6 | –
CS(=O)(=O)c1ccc(Sc2ccc(S(N)(=O)=O)s2)cc1 | 5 mg/kg | 1.4 | –
NS(=O)(=O)c1cc(Cl)c(Sc2ccccc2)s1 | – | – | ED50 (Mus musculus [3]): inactive
NS(=O)(=O)c1cc(Br)c(S(=O)(=O)c2ccccc2)s1 | 3 mg/kg | 2.3 | pKa [6]: 7.98; Concentration [4]: 4.2 nM
COc1ccc([S+]([O-])c2ccc(S(N)(=O)=O)s2)cc1 (centres undefined) | > 6 mg/kg | < 1.3 | –
CC(C)(C)c1ccc(S(=O)(=O)c2ccc(S(N)(=O)=O)s2)cc1 | – | – | ED50 (Mus musculus [3]): inactive
NS(=O)(=O)c1cc(Cl)c(S(=O)(=O)c2ccccc2)s1 | 3 mg/kg | 2.3 | –
NS(=O)(=O)c1ccc(Sc2cccc(F)c2)s1 | > 6 mg/kg | < 1.3 | –
NS(=O)(=O)c1ccc(Sc2ccc(F)cc2)s1 | 7 mg/kg | 1 | –
NS(=O)(=O)c1ccc(S(=O)(=O)c2ccccc2)s1 | 2 mg/kg | 3.5 | –
CC(=O)Nc1ccc(S(=O)(=O)c2ccc(S(N)(=O)=O)s2)cc1 | 2 mg/kg | 4 | –
NS(=O)(=O)c1ccc(Sc2ccc3ccccc3c2)s1 | – | – | ED50 (Mus musculus [3]): inactive
NS(=O)(=O)c1ccc([S+]([O-])c2ccc(Cl)cc2)s1 (centres undefined) | 2 mg/kg | 3.5 | pKa [6]: 8.57; Concentration [4]: 26 nM
CC(C)(C)c1ccc(Sc2ccc(S(N)(=O)=O)s2)cc1 | – | – | ED50 (Mus musculus [3]): inactive
CC(=O)Nc1ccc(S(=O)(=O)c2sc(S(N)(=O)=O)cc2Cl)cc1 | 6 mg/kg | 1.3 | –
NS(=O)(=O)c1ccc([S+]([O-])c2ccccc2)s1 (centres undefined) | 2 mg/kg | 3.5 | –
NS(=O)(=O)c1ccc(Sc2cccc(Cl)c2)s1 | > 6 mg/kg | < 1.2 | –

SMILES | ED50 (Mus musculus [1]) | Ratio [2] | further results
CC(=O)c1cccc(S(=O)(=O)c2ccc(S(N)(=O)=O)s2)c1 | 3 mg/kg | 2.3 | –
CC(=O)Nc1ccc(Sc2ccc(S(N)(=O)=O)s2)cc1 | 9 mg/kg | 1.1 | –
NS(=O)(=O)c1cc(Br)c(Sc2ccccc2)s1 | – | – | ED50 (Mus musculus [3]): inactive
Cc1ccc([S+]([O-])c2ccc(S(N)(=O)=O)s2)cc1 (centres undefined) | > 6 mg/kg | < 1.3 | –
NS(=O)(=O)c1ccc([S+]([O-])c2cccc(Cl)c2)s1 (centres undefined) | 4 mg/kg | 1.75 | –
COc1ccc(Sc2ccc(S(N)(=O)=O)s2)cc1 | > 40 mg/kg | < 0.2 | –
NS(=O)(=O)c1sc(S(=O)(=O)c2ccccc2)cc1Cl | 33 mg/kg | 0.2 | –
CS(=O)(=O)c1ccc([S+]([O-])c2ccc(S(N)(=O)=O)s2)cc1 (centres undefined) | > 16 mg/kg | < 0.4 | –
CC(=O)Nc1nnc(S(N)(=O)=O)s1 [ACETAZOLAMIDE] | 36 mg/kg | – | Concentration [4]: 20 nM
CC(=O)Nc1ccc(Sc2sc(S(N)(=O)=O)cc2Cl)cc1 | – | – | ED50 (Mus musculus [3]): inactive
NS(=O)(=O)c1ccc([S+]([O-])c2ccc(Br)cc2)s1 (centres undefined) | 5 mg/kg | 1.4 | –
NS(=O)(=O)c1ccc(Sc2cccc(C(F)(F)F)c2)s1 | 6 mg/kg | 1.3 | –
NS(=O)(=O)c1ccc([S+]([O-])c2cccc(F)c2)s1 (centres undefined) | 2.5 mg/kg | 3.2 | –
CN(C)S(=O)(=O)c1ccc(Sc2ccc(S(N)(=O)=O)s2)cc1 | > 6 mg/kg | < 1.3 | –
Cc1ccccc1S(=O)(=O)c1ccc(S(N)(=O)=O)s1 | 6 mg/kg | 1.2 | –
NS(=O)(=O)c1ccc(Sc2ccc(Br)cc2)s1 | > 6 mg/kg | < 1.2 | –
Cc1ccc(Sc2ccc(S(N)(=O)=O)s2)cc1 | > 40 mg/kg | < 0.2 | –
NC(=O)c1ccc(S(=O)(=O)c2ccc(S(N)(=O)=O)s2)cc1 | 4 mg/kg | 2 | –
CSc1ccc(Sc2ccc(S(N)(=O)=O)s2)cc1 | 4 mg/kg | 1.75 | –
COc1ccc(S(=O)(=O)c2ccc(S(N)(=O)=O)s2)cc1 | 6 mg/kg | 1 | –
Nc1ccc(Sc2ccc(S(N)(=O)=O)s2)cc1 | 7 mg/kg | 1 | –
